Assay [1] relates to SNU-182. In words: Inhibition of TGFbeta1-induced epithelial-mesenchymal transition in human SNU182 cells assessed as reduction in upregulation of N-cadherin expression preincubated for 2 hrs followed by TGFbeta1 addition measured after 48 hrs in presence of (E)-1-(9-Ethyl-9H-carbazol-3-yl)-5-(4-hydroxy-3-methoxyphenyl)pent-1-en-3-one by Western blot method. The assay is classed as functional, cell-based. Put shortly:
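Pretreatment of SNU182 cells with the mixture at 20 and 40 µM for 2 h in serum-free medium, followed by TGF-β1 5 ng/ml for 48 h. N-cadherin and Snail detected by Western blot against GAPDH.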
(In western blotting, separated proteins are transferred to a membrane and probed.)

In assay [2] the test system is SNU-182. Kind of assay: Inhibition of TGFbeta1-induced epithelial-mesenchymal transition in human SNU182 cells assessed as reduction in MMP2 mRNA expression at 40 uM preincubated for 2 hrs followed by TGFbeta1 addition measured after 48 hrs by qRT-PCR method. The assay is classed as functional, cell-based. The gist of the method: (§1)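 SNU182 cells pretreated 2 h with single agents (12.5 or 40 µM) or the mixture (20 or 40 µM), then TGF-β 5 ng/ml for 48 h. MMP-2 and MMP-9 mRNA measured by RT-PCR with densitometry and by qRT-PCR, fold change by the 2^-ΔΔCt method. Mean±SD of triplicates.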
For orientation: In qPCR the cycle at which signal appears reflects the starting amount.

The subject of assay [3] is SNU-182. In words: Inhibition of TGFbeta1-induced invasion in human SNU182 cells at 40 uM measured after 48 hrs in presence of (E)-1-(9-Ethyl-9H-carbazol-3-yl)-5-(4-hydroxy-3-methoxyphenyl)pent-1-en-3-one by microscopic method. Format: functional, cell-based. Put shortly:
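Matrigel invasion chamber: SNU182 cells in the inner chamber received TGF-β1 with or without the mixture for 48 h. Cells on the lower surface stained, imaged at 200×, and counted. Mean±SD of triplicates.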

The test system of assay [4] is SNU-182. In words: Growth inhibition of human SNU182 cells at <50 uM in presence of (E)-1-(9-Ethyl-9H-carbazol-3-yl)-5-(4-hydroxy-3-methoxyphenyl)pent-1-en-3-one after 48 hrs by CCK8 assay. The assay is classed as functional, cell-based.
The test system of assay [5] is SNU-182. In words: Inhibition of TGFbeta1-induced epithelial-mesenchymal transition in human SNU182 cells assessed as reduction in MMP9 mRNA expression preincubated for 2 hrs followed by TGFbeta1 addition measured after 48 hrs in presence of (E)-1-(9-Ethyl-9H-carbazol-3-yl)-5-(4-hydroxy-3-methoxyphenyl)pent-1-en-3-one by qRT-PCR method. Format: functional, cell-based. Put shortly: as §1

For assay [6], the system named is SNU-182. Kind of assay: Inhibition of TGFbeta1-induced epithelial-mesenchymal transition in human SNU182 cells assessed as reduction in downregulation of E-cadherin expression at 12.5 uM preincubated for 2 hrs followed by TGFbeta1 addition measured after 48 hrs by Western blot method. Format: functional, cell-based. Put shortly: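 SNU182 cells pretreated 2 h with single agents (12.5 or 40 µM) or the mixture (20 and 40 µM), then stimulated with TGF-β1 5 ng/ml for 48 h. E-cadherin and Snail protein detected by Western blot, with GAPDH as loading control.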

Assay [7] has as its target T1, NF-kappa-B inhibitor alpha (Homo sapiens) (UniProt P25963).
T1 sequence (whole entry): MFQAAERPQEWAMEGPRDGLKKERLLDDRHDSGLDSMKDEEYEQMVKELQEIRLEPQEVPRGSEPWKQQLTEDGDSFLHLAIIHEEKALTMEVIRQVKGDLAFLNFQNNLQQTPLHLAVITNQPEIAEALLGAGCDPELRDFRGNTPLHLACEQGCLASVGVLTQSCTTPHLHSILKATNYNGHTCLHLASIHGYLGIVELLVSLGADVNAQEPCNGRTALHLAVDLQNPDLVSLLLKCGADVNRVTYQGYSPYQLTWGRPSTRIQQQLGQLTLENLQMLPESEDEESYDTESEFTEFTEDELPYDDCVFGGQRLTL
Kind of assay: Inhibition of TGFbeta1-induced IkB-alpha phosphorylation in human SNU182 cells at 20 to 40 uM preincubated for 2 hrs followed by TGFbeta1 addition measured after 120 mins in presence of zingerone by Western blot method. Format: cell-based. The gist of the method:
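SNU182 cells pretreated with the mixture (20 and 40 µM) for 2 h, then exposed to TGF-β1 for 120 min. IκB protein assessed by Western blot, with GAPDH loading control.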

Assay [8] relates to SNU-182. Kind of assay: Inhibition of TGFbeta1-induced epithelial-mesenchymal transition in human SNU182 cells assessed as reduction in MMP9 mRNA expression at 12.5 uM preincubated for 2 hrs followed by TGFbeta1 addition measured after 48 hrs by qRT-PCR method. Format: functional, cell-based. Put shortly: as §1
In assay [9] the test system is SNU-182. In words: Inhibition of TGFbeta1-induced epithelial-mesenchymal transition in human SNU182 cells assessed as reduction in mesenchymal phenotype preincubated for 2 hrs followed by TGFbeta1 addition measured after 48 hrs in presence of zingerone. Format: functional, cell-based. Put shortly:
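Cells preincubated 2 h in serum-free medium with the mixture (20 and 40 µM), then treated with TGF-β1 5 ng/ml for 48 h. Morphology (spindle-like, elongated shape, scattering) assessed by microscopy.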

The test system of assay [10] is SNU-182. Kind of assay: Inhibition of TGFbeta1-induced epithelial-mesenchymal transition in human SNU182 cells assessed as reduction in MMP9 mRNA expression preincubated for 2 hrs followed by TGFbeta1 addition measured after 48 hrs in presence of zingerone by qRT-PCR method. Format: functional, cell-based. Put shortly:
as §1

For assay [11], the system named is SNU-182. In words: Growth inhibition of human SNU182 cells after 48 hrs by CCK8 assay. The assay is classed as functional, cell-based.
The species entered for another assay is Homo sapiens. Kind of assay: Inhibition of TGFbeta1-induced NF-kB nuclear translocation in human SNU182 cells preincubated for 2 hrs followed by TGFbeta1 addition measured after 12 hrs in presence of zingerone by Western blot method. Format: cell-based. Put shortly:
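Mixture added to SNU182 cells for 2 h before TGF-β1 for 12 h. Cytosolic and nuclear fractions analysed by Western blot for NF-κB, with COX4 as cytosolic and Lamin B1 as nuclear marker.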

Activity calls are given as the source filed them. The calls are words filed in the database; no cut-off is given here.

Consider `COc1cc(CCC(C)=O)ccc1O`, for which the inhibition result in the assay on SNU-182 [1] and with SNU-182 [5] was “Dose-dependent effect” each time. For the same compound, in the assay on SNU-182 [2], the inhibition entry is “inactive”. Moreover, the inhibition entry in the assay on SNU-182 [3] was “Active”. The “growth inhibition (GI)” value in the assay on SNU-182 [4] is “inactive”.

On to `CCn1c2ccccc2c2cc(/C=C/C(=O)CCc3ccc(O)c(OC)c3)ccc21`, for which the inhibition result with SNU-182 [6] and in the assay on SNU-182 [8] was “inactive” in each case. Further, the inhibition entry in [7] was “Active”. Further, the inhibition result in the assay on SNU-182 [9], in the assay with SNU-182 [10] and in the assay filed under Homo sapiens was “Dose-dependent effect” in each case. The “growth inhibition (GI)” value with SNU-182 [11] was “Dose-dependent effect”.

For the origin of these results see ChEMBL document CHEMBL3992541, “Combined treatment with zingerone and its novel derivative synergistically inhibits TGF-β1 induced epithelial-mesenchymal transition, migration and invasion of human hepatocellular carcinoma cells” (2017).
